ChEMBL document CHEMBL3259792 (Eur J Med Chem, 2014)

Assays:
[1] = tested on: Human immunodeficiency virus 1; assay: Antiviral activity against HIV1 harboring reverse transcriptase K103N mutant infected in human MT4 cells assessed as inhibition of virus-induced cell death measured after 5 days of infection by MTT method; format: functional, organism-based; details: Human immunodeficiency virus 1, MT4, 120 h
Summary of the method: (§1)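 MT-4 cells infected with the named NNRTI-resistant HIV-1 RT mutant strain, in the presence of a range of compound concentrations. Viable cells counted at day 5 post-infection by tetrazolium (MTT) colorimetry. […] Mean of 2–3 independent experiments, each in triplicate.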

[2] = tested on: Human immunodeficiency virus 1; assay: Antiviral activity against HIV1 harboring reverse transcriptase K103N/Y181C double mutant infected in human MT4 cells assessed as inhibition of virus-induced cell death measured after 5 days of infection by MTT method; format: functional, organism-based; details: Human immunodeficiency virus 1, MT4, 120 h; summary of the method: as §1
[3] = tested on: Human immunodeficiency virus 1; assay: Ratio of EC50 for HIV1 harboring reverse transcriptase K103N/Y181C double mutant to EC50 for wild type HIV1 NL4.3; format: functional
Summary of the method: (§2)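 Fold change is the EC50 against the named mutant strain divided by the EC50 against wild-type HIV-1 NL4-3. […] Means of 2–3 independent experiments in triplicate.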

[4] = molecular target: T1, Human immunodeficiency virus type 1 reverse transcriptase (Human immunodeficiency virus 1, UniProt Q72547); assay: Inhibition of HIV1 wild-type reverse transcriptase using [3H]dTTP by scintillation counting
[5] = tested on: Human immunodeficiency virus 1; assay: Antiviral activity against HIV1 harboring reverse transcriptase Y188L mutant infected in human MT4 cells assessed as inhibition of virus-induced cell death measured after 5 days of infection by MTT method; format: functional, organism-based; details: Human immunodeficiency virus 1, MT4, 120 h; summary of the method: as §1
[6] = tested on: Human immunodeficiency virus 1; assay: Ratio of EC50 for HIV1 harboring reverse transcriptase K103N mutant to EC50 for wild type HIV1 NL4.3; format: functional; summary of the method: as §2
[7] = molecular target: Human immunodeficiency virus type 1 reverse transcriptase (Human immunodeficiency virus 1, UniProt Q72547, L100I); assay: Inhibition of HIV1 wild-type reverse transcriptase L100I mutant using [3H]dTTP by scintillation counting
Summary of the method: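 RNA-dependent DNA polymerase activity of recombinant RT (2–4 nM) on poly(rA)/oligo(dT) 10:1 with [3H]dTTP (1 Ci/mmol). Incubation at 37 °C. Acid-insoluble radioactivity collected on GF/C filters after 5% cold TCA, counted by scintillation.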

[8] = tested on: Human immunodeficiency virus 1; assay: Ratio of EC50 for HIV1 harboring reverse transcriptase Y188L mutant to EC50 for wild type HIV1 NL4.3; format: functional; summary of the method: as §2
[9] = tested on: Human immunodeficiency virus 1; assay: Antiviral activity against HIV1 NL4.3 infected in human MT4 cells assessed as inhibition of virus-induced cell death measured after 5 days of infection by MTT method; format: functional, organism-based; details: Human immunodeficiency virus 1, NL4.3, MT4, 120 h
Summary of the method: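 Lymphoid MT-4 cells (NIH AIDS Reagent Program) infected with HIV-1 NL4-3 in the presence of varying compound concentrations. On day 5 post-infection, viable cells were counted by MTT tetrazolium colorimetry. EC₅₀ = concentration inhibiting virus-induced cell death by 50%. Means of two to three independent experiments, each in triplicate.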

[10] = molecular target: T1, Human immunodeficiency virus type 1 reverse transcriptase; assay: Inhibition of HIV1 wild-type reverse transcriptase Y181I/Y181C mutant using [3H]dTTP by scintillation counting
[11] = molecular target: Human immunodeficiency virus type 1 reverse transcriptase (Human immunodeficiency virus 1, UniProt Q72547, V106A); assay: Inhibition of HIV1 wild-type reverse transcriptase V106A mutant using [3H]dTTP by scintillation counting
[12] = tested on: Human immunodeficiency virus 1; assay: Antiviral activity against HIV1 harboring reverse transcriptase Y181C mutant infected in human MT4 cells assessed as inhibition of virus-induced cell death measured after 5 days of infection by MTT method; format: functional, organism-based; details: Human immunodeficiency virus 1, MT4, 120 h; summary of the method: as §1
[13] = tested on: Human immunodeficiency virus 1; assay: Ratio of EC50 for HIV1 harboring reverse transcriptase Y181C mutant to EC50 for wild type HIV1 NL4.3; format: functional; summary of the method: as §2
[14] = molecular target: Human immunodeficiency virus type 1 reverse transcriptase (Human immunodeficiency virus 1, UniProt Q72547, K103N); assay: Inhibition of HIV1 wild-type reverse transcriptase K103N mutant using [3H]dTTP by scintillation counting
[15] = tested on: Human immunodeficiency virus 1; assay: Antiviral activity against HIV1 3B infected in human CEM cells assessed as protection of cells monitored by giant cell formation by microscopy; format: functional, organism-based; details: Human immunodeficiency virus 1, 3B, CCRF-CEM
Summary of the method: (§3)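 Human CEM cultures (~3 × 10⁵ cells/mL) infected with ~100 CCID₅₀ per mL of HIV-1 IIIB or HIV-2 ROD, seeded with serial compound dilutions. Incubated 4 days at 37 °C; syncytium (giant cell) formation scored by microscopy. EC₅₀ = concentration protecting cells from viral cytopathicity by 50%. Means of two to three independent experiments, each in triplicate.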

[16] = tested on: Human immunodeficiency virus 1; assay: Ratio of EC50 for HIV1 harboring reverse transcriptase […] mutant to EC50 for wild type HIV1 NL4.3; format: functional; summary of the method: as §2
[17] = tested on: Human immunodeficiency virus 2; assay: Antiviral activity against HIV-2 ROD infected in human CEM cells assessed as protection of cells monitored by giant cell formation by microscopy; format: functional, organism-based; details: Human immunodeficiency virus 2, ISOLATE ROD, CCRF-CEM; summary of the method: as §3
[18] = tested on: Human immunodeficiency virus 1; assay: Ratio of efavirenz EC50 to compound EC50 for HIV1 harboring reverse transcriptase L100I mutant infected in human MT4 cells; format: functional
[19] = tested on: Human immunodeficiency virus 1; assay: Antiviral activity against HIV1 harboring reverse transcriptase […] mutant infected in human MT4 cells assessed as inhibition of virus-induced cell death measured after 5 days of infection by MTT method; format: functional, organism-based; details: Human immunodeficiency virus 1, MT4, 120 h; summary of the method: as §1
[20] = Selectivity index, ratio of CC50 for human MT4 cells to EC50 for HIV1 NL4.3 infected in human MT4 cells; format: toxicity, cell-based; details: read-out: Ratio CC50/EC50
Summary of the method: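 Ratio CC₅₀/EC₅₀. CC₅₀ is from mock-infected MT-4 cells and EC₅₀ from HIV-1 NL4-3-infected MT-4 cells, both read by MTT at day 5 post-infection.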

[21] = Cytotoxicity against human MT4 cells assessed as cell viability by MTT assay; format: cell-based
Summary of the method: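 Mock-infected MT-4 cells exposed to a range of compound concentrations. Viable cells measured by MTT colorimetry at day 5. CC₅₀ = concentration causing 50% death of non-infected cells. Means of two to three independent experiments, each in triplicate.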

[22] = tested on: Human immunodeficiency virus 1; assay: Ratio of EC50 for HIV1 harboring reverse transcriptase K103N mutant to EC50 for wild type HIV1 3B; format: functional
[23] = tested on: Human immunodeficiency virus 1; assay: Ratio of efavirenz EC50 to compound EC50 for HIV1 harboring reverse transcriptase Y188L mutant infected in human MT4 cells; format: functional
[24] = tested on: Human immunodeficiency virus 1; assay: Ratio of efavirenz EC50 to compound EC50 for HIV1 harboring reverse transcriptase K103N mutant infected in human MT4 cells; format: functional
[25] = tested on: Human immunodeficiency virus 1; assay: Ratio of AZT EC50 to compound EC50 for HIV1 harboring reverse transcriptase K103N mutant infected in human MT4 cells; format: functional

SMILES | EC50 [1] | EC50 [2] | Ratio EC50 [3] | IC50 [4] | EC50 [5] | Ratio EC50 [6] | IC50 [7] | Ratio EC50 [8] | EC50 [9] | IC50 [10] | IC50 [11] | EC50 [12] | Ratio EC50 [13] | IC50 [14] | EC50 [15] | Ratio EC50 [16] | EC50 [17] | EC50 [19] | selectivity ratio [20] | CC50 [21] | other results
Cc1cc(C)cc(S(=O)(=O)c2c(C(=O)N[C@@H](C)c3ccccc3)[nH]c3ccc(Cl)cc23)c1 | 128 nM | > 36400 nM | >5778 | 50 nM | > 36400 nM | 20 | 80 nM | >5778 | 6.3 nM | > 20000 nM | 28 nM | 3470 nM | 550 | 9400 nM | – | – | – | – | – | – | –
Cc1cc(C)cc(S(=O)(=O)c2c(C(=O)NCc3ccccc3F)[nH]c3ccc(Cl)cc23)c1 | 7.8 nM | 2140 nM | 3153 | 180 nM | – | 11.5 | 70 nM | – | 0.68 nM | > 20000 nM | – | 220 nM | 324 | 100 nM | 3.6 nM | 7.9 | > 2000 nM | 5.4 nM | > 78100 | > 53100 nM | Ratio EC50 [18]: 10
Cc1cc(C)cc(S(=O)(=O)c2c(C(=O)NCc3ccc(F)cc3)[nH]c3ccc(Cl)cc23)c1 | 16 nM | 50300 nM | 45750 | 26 nM | – | 14.5 | 30 nM | – | 1.1 nM | > 20000 nM | – | 160 nM | 145 | 24 nM | 5.3 nM | 5.4 | > 10000 nM | 5.9 nM | > 48300 | > 53100 nM | Ratio EC50 [18]: 10
Cc1cc(C)cc(S(=O)(=O)c2c(C(=O)N[C@H](C)c3ccccc3)[nH]c3ccc(Cl)cc23)c1 | 4.3 nM | 1670 nM | 795 | 39 nM | 193 nM | 2 | 50 nM | 92 | 2.1 nM | 2530 nM | 65 nM | 86 nM | 41 | 90 nM | – | – | – | – | – | – | –
Cc1cc(C)cc(S(=O)(=O)c2c(C(=O)NC(C)Cc3ccccc3)[nH]c3ccc(Cl)cc23)c1 (racemic) | 530 nM | > 2080 nM | 23 | – | > 1000 nM | – | – | >11 | – | – | – | > 1000 nM | >11 | – | 91 nM | 4.2 | – | 380 nM | – | – | Ratio EC50 [22]: 5.8
Cc1cc(C)cc(S(=O)(=O)c2c(C(=O)NC(C)c3ccccc3)[nH]c3ccc(Cl)cc23)c1 (racemic) | 33 nM | 3270 nM | 5445 | 40 nM | – | 55 | 70 nM | – | 0.6 nM | 8230 nM | 50 nM | 720 nM | 1200 | 540 nM | 16 nM | 43 | > 10000 nM | 26 nM | > 206000 | > 53500 nM | –
Cc1cc(C)cc(S(=O)(=O)c2c(C(=O)NCc3ccccc3[N+](=O)[O-])[nH]c3ccc(Cl)cc23)c1 | 6 nM | 1870 nM | 2335 | 23 nM | 281 nM | 7.5 | – | 351 | 0.8 nM | > 20000 nM | – | 16 nM | 20 | 23 nM | – | – | – | – | > 62800 | > 50200 nM | Ratio EC50 [23]: 2.7
Cc1cc(C)cc(S(=O)(=O)c2c(C(=O)NCc3ccc(N)cc3)[nH]c3ccc(Cl)cc23)c1 | 4.2 nM | 598 nM | 2847 | 7.7 nM | 491 nM | 20 | – | 2338 | 0.21 nM | 201 nM | – | 11 nM | 52 | 34 nM | – | – | – | – | – | 6370 nM | Ratio EC50 [24]: > 546; Ratio EC50 [25]: >3; Ratio EC50 [23]: 1.5
